pIC50: −log10 of the molar value.
How the values were obtained:
SMMC-7721 = test: Cytotoxicity against human SMMC-7721 cells assessed as reduction in cell viability incubated for 24 hrs by MTT assay; format: functional, cell-based; conditions: SMMC-7721, 24 h
Procedure, shortened: (§1)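 Cells kept at 37 °C in 5% CO₂. HepG2 grown in DMEM with 10% serum; HHL-5, LO2 and SMMC-7721 in 1640 medium with 10% serum. Seeded, grown 24 h, then exposed 24 h to 10, 5, 2.5, 1.25, 0.625 and 0.3125 µg/mL. MTT (5 mg/mL) added for 4 h at 37 °C; formazan dissolved in DMSO, OD read at 570 nm. IC50 averaged from three replicates.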

RAW264.7 [1] = test: Cytotoxicity against mouse RAW264.7 cells assessed as reduction in cell viability at 5 uM incubated for 24 hrs by MTT assay; format: cell-based; conditions: raw264.7, 24 h
[2] = Cytotoxicity against human HHL-5 cells assessed as reduction in cell viability incubated for 24 hrs by MTT assay; format: cell-based; conditions: HHL-5, 24 h; procedure, shortened: as §1
HepG2 = test: Cytotoxicity against human HepG2 cells assessed as reduction in cell viability incubated for 24 hrs by MTT assay; format: functional, cell-based; conditions: HepG2, 24 h; procedure, shortened: as §1
L02 = test: Cytotoxicity against human L02 cells assessed as reduction in cell viability incubated for 24 hrs by MTT assay; format: cell-based; conditions: L02, 24 h; procedure, shortened: as §1
RAW264.7 [3] = test: Antiinflammatory activity against mouse RAW264.7 cells assessed as LPS-induced TNF-alpha at 5 uM pretreated for 2 hrs followed by LPS stimulation and measured after 22 hrs by ELISA (reference value: 0 %); format: functional; conditions: time 24 hrs
RAW264.7 [4] = test: Antiinflammatory activity against mouse RAW264.7 cells assessed as LPS-induced IL-6 at 5 uM pretreated for 2 hrs followed by LPS stimulation and measured after 22 hrs by ELISA relative to control (reference value: 0 %); format: functional; conditions: time 24 hrs
RAW264.7 [5] = test: Antiinflammatory activity against mouse RAW264.7 cells assessed as LPS-induced TNF-alpha at 30 uM pretreated for 2 hrs followed by LPS stimulation and measured after 22 hrs by ELISA (reference value: 0 %); format: functional; conditions: time 24 hrs
Procedure, shortened: (§2)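 Mouse RAW264.7 macrophages were pretreated with compound for 2 h, then stimulated with LPS (1.0 µg/mL) for 22 h. Culture medium was centrifuged at 1000 rpm for 10 min, and secreted TNF-α and IL-6 were each quantified by ELISA kit. Inhibition rates are means of three replicates.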

RAW264.7 [6] = test: Antiinflammatory activity against mouse RAW264.7 cells assessed as LPS-induced IL-6 at 30 uM pretreated for 2 hrs followed by LPS stimulation and measured after 22 hrs by ELISA (reference value: 0 %); format: functional; conditions: time 24 hrs; procedure, shortened: as §2

Row | Structure (SMILES) | pIC50 (SMMC-7721) | Activity (RAW264.7 [1]) | pIC50 [2] | pIC50 (HepG2) | pIC50 (L02) | inhibition at 5 µM (RAW264.7 [3]) [%] | inhibition at 5 µM (RAW264.7 [4]) [%] | inhibition at 30 µM (RAW264.7 [5]) [%] | inhibition at 30 µM (RAW264.7 [6]) [%]
1 | Cl.NC1=NC(c2ccccc2F)C2=C(N1)/C(=C/c1ccccc1F)CN(S(=O)(=O)c1ccccc1)C2 (stereo unspecified) | 5.07 | Non-Toxic | 5.00 | 5.00 | 4.95 | 46.9 | 40.5 |  | 
2 | Cl.NC1=NC(c2ccc(F)cc2)C2=C(N1)/C(=C/c1ccc(F)cc1)CN(S(=O)(=O)c1ccc([N+](=O)[O-])cc1)C2 (stereo unspecified) | 4.72 | Non-Toxic | 4.99 | 5.03 | 4.90 | 65.9 | 66.8 |  | 
3 | Cl.NC1=NC(c2cccc(F)c2)C2=C(N1)/C(=C/c1cccc(F)c1)CN(S(=O)(=O)c1ccc(Cl)cc1)C2 (stereo unspecified) | 5.26 | Non-Toxic | 4.92 | 4.82 | 4.82 | 57.7 | 75.9 |  | 
4 | Cl.NC1=NC(c2cccc(F)c2)C2=C(N1)/C(=C/c1cccc(F)c1)CN(S(=O)(=O)c1ccc([N+](=O)[O-])cc1)C2 (stereo unspecified) | 4.91 | Non-Toxic | 4.52 | 4.51 | 4.37 | 58.8 | 78.5 |  | 
5 | CC(=O)Nc1ccc(S(=O)(=O)N2CC3=C(NC(N)=NC3c3cccc(F)c3)/C(=C/c3cccc(F)c3)C2)cc1.Cl (stereo unspecified) | 5.19 | Non-Toxic | 4.97 | 4.64 | 4.82 | 69.9 | 57.5 |  | 
6 | Cl.NC1=NC(c2cccc(F)c2)C2=C(N1)/C(=C/c1cccc(F)c1)CN(S(=O)(=O)c1ccccc1)C2 (stereo unspecified) | 4.89 | Non-Toxic | 4.95 | 5.43 | 4.42 | 54 | 56.3 |  | 
7 | Cl.NC1=NC(c2ccc(F)cc2)C2=C(N1)/C(=C/c1ccc(F)cc1)CN(S(=O)(=O)c1ccc(Cl)cc1)C2 (stereo unspecified) | 4.92 | Non-Toxic | 4.57 | 5.12 | 4.78 | 48.4 | 54.8 |  | 
8 | Cl.NC1=NC(c2ccc(F)cc2)C2=C(N1)/C(=C/c1ccc(F)cc1)CN(S(=O)(=O)c1ccc(C(F)(F)F)cc1)C2 (stereo unspecified) | 5.42 | Non-Toxic | 4.61 | 5.48 | 4.81 | 87.5 | 81.7 |  | 
9 | Cl.NC1=NC(c2cccc(F)c2)C2=C(N1)/C(=C/c1cccc(F)c1)CN(S(=O)(=O)c1ccc(Br)cc1)C2 (stereo unspecified) | 5.20 | Non-Toxic | 4.89 | 4.97 | 5.00 | 69.3 | 71 |  | 
10 | Cc1ccc(S(=O)(=O)N2CC3=C(NC(N)=NC3c3ccc(F)cc3)/C(=C/c3ccc(F)cc3)C2)cc1.Cl (stereo unspecified) | 5.37 | Non-Toxic | 4.49 | 5.35 | 4.75 | 61.8 | 60.1 |  | 
11 | Cl.N#Cc1ccc(S(=O)(=O)N2CC3=C(NC(N)=NC3c3ccc(F)cc3)/C(=C/c3ccc(F)cc3)C2)cc1 (stereo unspecified) | 4.37 | Non-Toxic | 4.57 | 4.93 | 4.73 | 45.9 | 51.1 |  | 
12 | Cl.NC1=NC(c2ccccc2F)C2=C(N1)/C(=C/c1ccccc1F)CN(S(=O)(=O)c1ccc([N+](=O)[O-])cc1)C2 (stereo unspecified) | 5.24 | Non-Toxic | 4.97 | 4.92 | 4.91 | 72.7 | 79.6 |  | 
13 | Cc1ccc(S(=O)(=O)N2CC3=C(NC(N)=NC3c3ccccc3F)/C(=C/c3ccccc3F)C2)cc1.Cl (stereo unspecified) | 5.14 | Non-Toxic | 5.02 | 4.88 | 4.94 | 44 | 56.8 |  | 
14 | S=C(S)N1CCCC1 [PYRROLIDINE DITHIOCARBAMATE] |  |  |  |  |  |  |  | 66.5 | 56.9
15 | Cl.NC1=NC(c2ccc(F)cc2)C2=C(N1)/C(=C/c1ccc(F)cc1)CN(S(=O)(=O)c1ccc(F)cc1)C2 (stereo unspecified) | 4.77 | Non-Toxic | 4.95 | 5.39 | 4.88 | 72.3 | 71.4 |  | 
16 | Cl.NC1=NC(c2ccc(F)cc2)C2=C(N1)/C(=C/c1ccc(F)cc1)CN(S(=O)(=O)c1ccc(Br)cc1)C2 (stereo unspecified) | 4.91 | Non-Toxic | 4.74 | 5.25 | 4.74 | 58.1 | 64.3 |  | 
17 | Cl.NC1=NC(c2ccccc2F)C2=C(N1)/C(=C/c1ccccc1F)CN(S(=O)(=O)c1ccc(Cl)cc1)C2 (stereo unspecified) | 5.31 | Non-Toxic | 5.04 | 4.91 | 4.94 | 83 | 81.5 |  | 
18 | Cl.N#Cc1ccc(S(=O)(=O)N2CC3=C(NC(N)=NC3c3ccccc3F)/C(=C/c3ccccc3F)C2)cc1 (stereo unspecified) | 4.72 | Non-Toxic | 4.54 | 4.93 | 4.92 | 62.9 | 71.2 |  | 
